According to ChEMBL document CHEMBL5370602, “Structure-Based Design of a Lead Compound Derived from Natural Schweinfurthins with Antitumor Properties That Target Oxysterol-Binding Protein” (J Med Chem, 2023):
The source made the active and inactive calls. No cut-off for these calls is given here.

Tests used:
[1] = Antitumor activity in high alert medicated patient derived human GBM1 cells xenografted in immunodeficient nude mouse model assessed as tumor growth inhibition at 50 mg/kg,ip QD and measured after 9 to 11 days; assay type: functional
In short: (§1)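 Female athymic nude mice bearing subcutaneous GBM1-HAM PDX fragments (20 mm³); treatment began day 11 post-implant at tumour volumes 75-196 mm³, 10 per group. Compound i.p. daily in cyclodextrin vehicle (17 days alone, 27 days in combination); temozolomide 42 mg/kg p.o. daily for 5 days in PBS/glucose/Tween 80. Calliper volumes three times weekly; body weight and clinical signs monitored.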

[2] = Prodrug conversion in Swiss mouse plasma assessed as half life of (2R,4aR,9aR)-7-((E)-2-(5-hydroxy-2,2-dimethylchroman-7-yl)vinyl)-1,1,4a-trimethyl-2,3,4,4a,9,9a-hexahydro-1H-xanthene-2,5-diol metabolite at 20 mg/kg, IP and measured upto 6 hrs by LC-MS/MS analysis; assay type: ADME, organism-based; conditions: in vivo
In short: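 Male Swiss mice (5-6 weeks, 3 per dose) given a single i.p. dose of prodrug, 2.5 mg/mL in 15% hydroxypropyl-β-cyclodextrin in 65 mM phosphate pH 7.4. Retro-orbital blood taken at 5, 15, 30 min and 1, 3, 6 h; plasma acetonitrile-precipitated. Parent and metabolite quantified by LC-MS/MS with a 1-2,000 ng/mL calibration.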

[3] = target: T1, Oxysterol-binding protein 1 (Homo sapiens) (UniProt P22059); experiment: Inhibition of human OSBP in human hTERT-RPE1 cells co-transfected with GFP-P4MSidM and TagBFP-betaGalT1 assessed as half life for inhibition of PI4P transfer by OBSP by immunofluorescence analysis; assay type: cell-based
T1 sequence (whole entry): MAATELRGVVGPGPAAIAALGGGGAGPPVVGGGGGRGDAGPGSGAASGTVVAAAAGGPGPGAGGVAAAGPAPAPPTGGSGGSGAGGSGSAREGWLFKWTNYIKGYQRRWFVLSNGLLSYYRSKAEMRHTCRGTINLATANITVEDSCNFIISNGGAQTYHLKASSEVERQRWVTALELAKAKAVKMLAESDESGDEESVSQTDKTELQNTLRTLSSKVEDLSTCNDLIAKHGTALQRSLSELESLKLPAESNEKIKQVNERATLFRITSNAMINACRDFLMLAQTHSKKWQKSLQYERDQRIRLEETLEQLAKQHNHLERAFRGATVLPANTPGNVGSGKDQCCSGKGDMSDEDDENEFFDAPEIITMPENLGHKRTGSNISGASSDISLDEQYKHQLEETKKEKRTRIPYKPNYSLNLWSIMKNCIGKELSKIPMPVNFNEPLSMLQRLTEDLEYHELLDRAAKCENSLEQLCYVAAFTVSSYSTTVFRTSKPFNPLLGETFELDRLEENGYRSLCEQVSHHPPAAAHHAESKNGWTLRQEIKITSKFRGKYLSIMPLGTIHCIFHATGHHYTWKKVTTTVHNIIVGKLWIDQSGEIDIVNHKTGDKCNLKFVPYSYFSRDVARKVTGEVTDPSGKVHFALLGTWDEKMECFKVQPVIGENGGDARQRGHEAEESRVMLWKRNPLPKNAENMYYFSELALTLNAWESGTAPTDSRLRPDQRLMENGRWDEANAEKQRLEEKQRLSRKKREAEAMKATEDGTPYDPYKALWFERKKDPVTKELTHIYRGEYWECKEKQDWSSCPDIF
In short: (§2)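 hTERT-RPE-1 cells electroporated with GFP-P4M^SidM (PI4P probe) and TagBFP-βGalT1, plated 18-24 h. Timelapse confocal imaging at 37 °C after compound addition, with P4M-GFP intensity at the TGN tracked over time and compared before and 50 min after addition. Mean of 4 to 6 independent experiments ± SEM.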

[4] = Antitumor activity in high alert medicated patient derived human GBM1 cells xenografted in immunodeficient nude mouse model assessed as change in tumor volume at 50 mg/kg,ip QD and measured after 11 days relative to control; assay type: functional; conditions: time 11 day; in short: as §1
mTORC1 (Homo sapiens) = mTORC1 (Homo sapiens) (UniProt P42345+Q8N122+Q9BVC4); experiment: Inhibition of mTORC1 signalling in human U-87 MG cells assessed as decrease in S6K phosphorylation at T389 residue at 0.05 to 1 uM incubated for 48 hrs by Western blot analysis; assay type: cell-based
Sequence of mTORC1 (Homo sapiens) (Q8N122 whole entry, looked up, other chains not shown): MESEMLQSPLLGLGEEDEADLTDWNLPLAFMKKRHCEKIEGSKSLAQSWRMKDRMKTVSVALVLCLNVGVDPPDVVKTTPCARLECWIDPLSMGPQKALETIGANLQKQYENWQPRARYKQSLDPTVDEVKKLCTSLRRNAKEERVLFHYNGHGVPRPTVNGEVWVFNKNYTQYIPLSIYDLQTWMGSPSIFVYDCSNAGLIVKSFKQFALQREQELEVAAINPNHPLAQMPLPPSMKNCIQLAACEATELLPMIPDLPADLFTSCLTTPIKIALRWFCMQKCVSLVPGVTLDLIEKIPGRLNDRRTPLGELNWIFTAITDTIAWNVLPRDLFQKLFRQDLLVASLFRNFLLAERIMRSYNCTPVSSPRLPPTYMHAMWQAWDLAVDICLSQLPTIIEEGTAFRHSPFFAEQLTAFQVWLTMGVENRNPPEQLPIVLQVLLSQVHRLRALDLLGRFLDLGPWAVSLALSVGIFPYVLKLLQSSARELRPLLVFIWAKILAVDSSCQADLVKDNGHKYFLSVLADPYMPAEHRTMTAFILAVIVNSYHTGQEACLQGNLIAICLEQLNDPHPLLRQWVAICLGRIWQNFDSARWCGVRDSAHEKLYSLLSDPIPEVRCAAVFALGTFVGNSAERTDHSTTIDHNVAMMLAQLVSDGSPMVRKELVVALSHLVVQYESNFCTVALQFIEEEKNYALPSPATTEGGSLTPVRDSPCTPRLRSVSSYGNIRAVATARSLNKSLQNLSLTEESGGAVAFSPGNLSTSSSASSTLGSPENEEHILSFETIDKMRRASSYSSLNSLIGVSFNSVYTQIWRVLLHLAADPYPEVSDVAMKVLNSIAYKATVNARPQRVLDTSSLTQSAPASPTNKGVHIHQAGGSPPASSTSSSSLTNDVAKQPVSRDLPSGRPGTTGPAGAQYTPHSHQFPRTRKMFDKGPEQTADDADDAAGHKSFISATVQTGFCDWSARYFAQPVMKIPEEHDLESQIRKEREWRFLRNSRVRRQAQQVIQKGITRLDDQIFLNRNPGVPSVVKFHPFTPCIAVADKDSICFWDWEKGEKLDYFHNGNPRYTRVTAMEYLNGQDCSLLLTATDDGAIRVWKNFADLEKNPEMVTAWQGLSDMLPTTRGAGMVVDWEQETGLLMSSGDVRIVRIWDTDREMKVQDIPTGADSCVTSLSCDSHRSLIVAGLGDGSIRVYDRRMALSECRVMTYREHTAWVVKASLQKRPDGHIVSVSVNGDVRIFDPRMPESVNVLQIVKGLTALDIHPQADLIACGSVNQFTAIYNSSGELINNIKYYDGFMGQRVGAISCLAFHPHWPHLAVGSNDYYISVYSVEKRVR
Sequence of mTORC1 (Homo sapiens) (Q9BVC4 whole entry, looked up, other chains not shown): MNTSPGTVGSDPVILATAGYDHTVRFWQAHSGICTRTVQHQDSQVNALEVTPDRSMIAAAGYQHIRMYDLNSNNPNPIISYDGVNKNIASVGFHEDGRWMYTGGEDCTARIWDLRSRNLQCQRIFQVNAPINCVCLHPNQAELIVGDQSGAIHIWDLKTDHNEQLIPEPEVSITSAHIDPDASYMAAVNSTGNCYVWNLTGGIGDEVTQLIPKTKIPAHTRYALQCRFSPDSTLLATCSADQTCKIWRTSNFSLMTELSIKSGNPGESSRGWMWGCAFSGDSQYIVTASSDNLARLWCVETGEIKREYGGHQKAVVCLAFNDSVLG
In short: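 U-87 MG cells cultured two days, then exposed 48 h to increasing doses. Lysed in RIPA with protease inhibitors; 5 µg protein run on 4-20% SDS gels and transferred to PVDF. Probed for phospho/total AKT, S6, S6K, P62 and LC3, detected by ECL. Band intensities normalized to β-actin.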

[5] = target: T1, Oxysterol-binding protein 1 (Homo sapiens); experiment: Inhibition of human OSBP in human hTERT-RPE1 cells co-transfected with GFP-P4MSidM and TagBFP-betaGalT1 assessed as increase in PI4P at TGN by measuring GFP-P4M fluorescence and measured after 50 mins by immunofluorescence analysis; assay type: cell-based; in short: as §2
[6] = Metabolic stability in mouse plasma assessed as half life at 5 uM and measured upto 120 mins by UPLC-MS/MS analysis; assay type: ADME, cell-free
In short: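 Male mouse plasma at 37 °C with compound added from a 5 µM solution […]. Sampled at 0, 15, 30, 45, 60 and 120 min, quenched with acetonitrile and read by LC-MS/MS (MRM) in duplicate. Procaine positive control. Remaining % and t1/2 derived from MRM area relative to t = 0.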

[7] = Antitumor activity in high alert medicated patient derived human GBM1 cells xenografted in immunodeficient nude mouse model assessed as change in tumor volume at 20 mg/kg,ip QD cotreatment with Temozolomide at 42 mg/kg,po QD and measured after 11 days relative to control; assay type: functional; conditions: time 11 day; in short: as §1
[8] = Toxicity in immunodeficient mouse assessed as clinical symptoms at 100 mg/kg,ip QD for 5 days; assay type: organism-based; conditions: in vivo, 120 h, time 5 day
[9] = Toxicity in immunodeficient nude mouse model xenografted with high alert medicated patient derived human GBM1 cells assessed as body weight change at 20 mg/kg,ip QD for 27 days cotreatment with Temozolomide at 42 mg/kg,po QD for 5 days; assay type: organism-based; conditions: in vivo, 648 h, time 27 day; in short: as §1
[10] = Antitumor activity in high alert medicated patient derived human GBM1 cells xenografted in immunodeficient nude mouse model assessed as tumor growth inhibition at 50 mg/kg,ip QD cotreatment with Temozolomide at 42 mg/kg,po QD and measured from 9 to 11 days; assay type: functional; in short: as §1
[11] = Antitumor activity in high alert medicated patient derived human GBM1 cells xenografted in immunodeficient nude mouse model assessed as T/C ratio at 50 mg/kg,ip QD cotreatment with Temozolomide at 42 mg/kg,po QD and measured from 9 to 11 days; assay type: functional; conditions: time 9-11 day; in short: as §1
[12] = Toxicity in immunodeficient nude mouse model xenografted with high alert medicated patient derived human GBM1 cells assessed as body weight change at 50 mg/kg,ip QD for 17 days; assay type: organism-based; conditions: in vivo, 408 h, time 17 day; in short: as §1
[13] = Metabolic stability in mouse liver microsomes assessed as compound remaining at 2.5 uM and measured after 45 mins in presence of NADPH by LC-MS/MS analysis; assay type: ADME, Microsome; conditions: read-out: Stability
[14] = Toxicity in immunodeficient mouse assessed as body weight change at 100 mg/kg,ip QD for 5 days; assay type: organism-based; conditions: in vivo, 120 h, time 5 day

Question: For `CC1(C)CCc2c(O)cc(/C=C/c3cc(O)c4c(c3)C[C@@H]3C(C)(C)[C@H](OC=O)CC[C@@]3(C)O4)cc2O1`, which TGDI at 50 mg/kg [1] is on record?
Answer: 1.37%

Question: And the t1/2 [2]?
Answer: 120 min

Question: And the T1/2 [3]?
Answer: 25 min

Question: What about the Activity [4] of the same molecule?
Answer: 625.61%

Question: What about the inhibition (mTORC1 (Homo sapiens)) of the same molecule?
Answer: Dose-Dependent Effect

Question: What about the inhibition [5] of the same molecule?
Answer: Active

Question: What about the half-life at 5 µM [6] of the same molecule?
Answer: 51 min

Question: And the Activity [7]?
Answer: 396.24%

Question: What about the Activity [8] of the same molecule?
Answer: Non-Toxic

Question: And the Activity [9]?
Answer: Non-Toxic

Question: And the TGDI at 50 mg/kg [10]?
Answer: 2.07%

Question: And the T/C [11]?
Answer: 41.43%

Question: What about the Activity [12] of the same molecule?
Answer: Non-Toxic

Question: What about the remaining at 0.75 h, 2.5 µM [13] of the same molecule?
Answer: 5.3%

Question: What about the Activity [14] of the same molecule?
Answer: Non-Toxic
